The list is not random: actives were taken first. Their share in the collection is about 2.6%.
Ecoli rRNA inh: selective bacterial rRNA inhibition in E. coli. E. coli WT GFP vs humanized-ribosome RFP mutants, fluorescence, 24 h; stronger effect = lower value; DMSO median 0, no signal -100. GFP signal change (wild-type ribosome), % (no concentration beside the values). 350,000 compounds, 1.6% hits. AID 720706;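 active means significant combined selectivity score with lowered wild-type GFP, culture density cut under 30%, mutant RFP and density less affected; inactive means any of these conditions unmet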
SR-BI DiI inh: inhibitors of mouse SR-BI mediated HDL lipid uptake | Q61009 | ldlA[mSR-BI] CHO cells, DiI-HDL uptake fluorescence, 3 h | inhibition, % at 12.5 µM | 320,000 compounds, 0.96% hits | AID 488896;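 active means mean replicate inhibition of at least 70% and a set share of replicates each scoring 70 or more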;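 further: 0% = median of neutral control wells and 100% = median of positive control wells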
Target sequence (Q61009 whole entry, looked up): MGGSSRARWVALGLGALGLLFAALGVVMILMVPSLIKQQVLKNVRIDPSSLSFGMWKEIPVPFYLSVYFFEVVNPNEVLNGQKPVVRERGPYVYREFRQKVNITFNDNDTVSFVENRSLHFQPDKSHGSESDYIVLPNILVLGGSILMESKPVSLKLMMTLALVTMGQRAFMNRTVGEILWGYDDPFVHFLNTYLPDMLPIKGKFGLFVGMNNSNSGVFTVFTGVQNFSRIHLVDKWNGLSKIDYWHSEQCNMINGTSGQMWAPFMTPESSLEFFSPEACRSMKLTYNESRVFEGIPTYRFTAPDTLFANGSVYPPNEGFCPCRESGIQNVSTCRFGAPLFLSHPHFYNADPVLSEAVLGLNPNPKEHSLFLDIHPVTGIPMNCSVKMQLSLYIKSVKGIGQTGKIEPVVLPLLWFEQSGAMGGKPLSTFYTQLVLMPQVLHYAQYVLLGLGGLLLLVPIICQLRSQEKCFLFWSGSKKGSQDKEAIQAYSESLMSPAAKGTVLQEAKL
PvdQ inh: P. aeruginosa PvdQ acylase inhibition. purified PvdQ acylase, fluorescence plate reader. inhibition, % at 10 µM. 340,000 compounds, 0.063% hits; in the data active means inhibition above about 30%, passing the limit was not always enough;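 further: 0% = vehicle neutral wells and 100% = reference inhibitor wells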
SR-BI DiI-HDL act: activators of SR-BI mediated HDL lipid uptake; AID 504775; CHO ldlA[mSR-BI] cells, DiI-HDL uptake fluorescence, 3 h; 100 = double the neutral-control signal; 320,000 compounds, 0.096% hits; activation, % at 12.5 µM;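 active means mean replicate activation of at least 60% and every replicate at or above 60%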;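 further: 0% = median plate neutral-control signal and 100% = twice that signal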
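System: CHO ldlA[mSR-BI] cells / Medium: HEPES-buffered (25 mM, pH 7.4) F12 plus 0.5% BSA / Probe or stimulus: labelled HDL, 10 µg/mL / Doses: single compound concentration, delivered by pin transfer / Schedule: 3 h, 37 °C / Measured by: DiI fluorescence, bottom read / Measure: cell-associated DiI fluorescence as measure of HDL uptake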
Xi reactivation: X-chromosome reactivation activator. XiGFP mouse fibroblasts, % GFP-positive cells imaging, 3 d; cells co-treated with 5-aza-dC sensitizer; scaled so ellipticine positive control = 100%. activation, % at 7.58 µM. 360,000 compounds, 0.055% hits. AID 743238;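 active means mean normalized replicate activation at least 10% and every replicate at or above 10%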;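 further: 0% = median of on-plate neutral control wells and 100% = ellipticine 6 µM median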
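Material: XiGFP fibroblasts, SV40-immortalized; Buffer or medium: DMEM containing 5-aza-dC; Compound dosing: single point; Times: 3 days compound exposure.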
dFosB act-1: enhances mouse delta FosB homodimer DNA binding | purified delta FosB, TAMRA-CDK5 oligo fluorescence polarization; percent of positive-control signal above neutral wells | activation, % at 25 µM | AID 493131 | P13346 | 340,000 compounds, 0.99% hits;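 active means mean activation above about 17%, with every replicate also reaching it, limit read from the data, passing the limit was not always enough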
dFosB act-2: delta FosB (mouse) homodimer activation | shares compounds with dFosB act-1 | activation, % at 24.9 µM | 2,400 tested, under 10 active | purified delta FosB, TAMRA-CDK5 oligo fluorescence polarization; normalised: neutral wells 0, positive control 100;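 active means highest replicate activation at or above 34% and every replicate reaching that threshold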;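 further: higher polarization means more probe DNA bound by delta FosB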
An asterisk follows results filed as active; ? = inconclusive; · = no result shown.

SMILES | Ecoli rRNA inh | SR-BI DiI inh | PvdQ inh | SR-BI DiI-HDL act | Xi reactivation | dFosB act-1 | dFosB act-2
CCOc1ccc2nc(-c3cc(NC(C)=O)ccc3O)sc2c1 | 8 | 55 | -18 | -55 | 0 | -5 | ·
COc1ccc(S(=O)(=O)N2CCCC(C(=O)NCc3ccc4c(c3)OCO4)C2)cc1 (stereo not given) | 12 | · | 6 | · | 0 | -7 | ·
Cc1ccc2oc(-c3ccc(NC(=O)c4ccc5c(c4)OCO5)cc3)nc2c1 | · | 60 | -6 | -60 | · | 45* | 2
COc1c(/C=N/Nc2ccc([N+](=O)[O-])cc2[N+](=O)[O-])c(C)nn1-c1ccccc1 | · | 64 | -10 | -64 | · | -6 | ·
COc1cc2c(cc1OC)CN(C(=O)c1cc(S(=O)(=O)N3CCOCC3)ccc1Cl)CC2 | · | 22 | 0 | -22 | · | -9 | ·
NC(=O)Cn1c(-c2nonc2N)nc2ccccc21 | 11 | -11 | -9 | 11 | 0 | -4 | ·
Cc1cc(C(=O)Nc2cccc3c2O[C@@H](CN(C)Cc2ccc(C(=O)Nc4ccccc4N)cc2)[C@@H](C)CN([C@H](C)CO)C3=O)n(C)n1 | -2 | · | · | · | -1 | · | ·
COc1ccc(/C=C/C(=O)NC(=S)Nc2ccccn2)cc1 | 2 | -30 | -1 | 30 | 0 | 17* | 0
CCC(C)(C)C1CCC2(CC1)NC(=O)N(CC(=O)N1CCN(S(=O)(=O)c3cc(C)ccc3C)CC1)C2=O (stereo not given) | 6 | 10 | -11 | -10 | 0 | 45* | 6
Nc1ccc(Oc2ccc3nc(-c4ccccc4)c(-c4ccccc4)nc3c2)cc1 | · | 42 | -3 | -42 | · | -4 | ·
COc1ccc2c(c1)c(=O)c(C(=O)c1ccc(C)cc1)cn2CC(=O)Nc1ccc(F)cc1 | 2 | 17 | 0 | -17 | 0 | 22* | -1
C[C@H]([C@@H](N)C(=O)N[C@@H](C(=O)O)[C@@H]1O[C@H](n2ccc(=O)[nH]c2=O)[C@@H](O)[C@H]1O)[C@@H](O)c1ccc(O)cn1 | 3 | 13 | -11 | -13 | 0 | 3 | ·
COc1cccc2cc(-c3cn4cccc(C)c4n3)c(=O)oc12 | · | 20 | -3 | -20 | · | 3 | ·
C=CCn1c(SC(C)C(=O)NCc2ccc3c(c2)OCO3)nc2scc(-c3ccccc3)c2c1=O (stereo not given) | · | 10 | 5 | -10 | · | 11 | ·
COc1ccc(OC)c(S(=O)(=O)NCc2cn3c(C)csc3n2)c1 | 4 | -15 | 1 | 15 | 0 | 6 | ·
Cc1ccccc1CNC(=O)c1ccc(Cl)c([N+](=O)[O-])c1 | · | 12 | 1 | -12 | 0 | -2 | ·
O=C(CN1CCCCC1)Nc1c2c(nc3ccccc13)N(c1ccccc1)CC2 | 18 | -9 | -6 | 9 | 0 | 56* | -1
O=C(NC1CCS(=O)(=O)C1)c1c(NC(=O)C2COc3ccccc3O2)sc2c1CCCC2 (stereo not given) | · | 52 | 7 | -52 | · | 40* | 0
COc1ccc(-c2c(Sc3ccccc3)c3cc(-c4ccc(OC)c(F)c4)ccc3n2C)cc1 | -30 | · | · | · | 0 | · | ·
CC(=O)Nc1ccc(NC(=O)CN2C(=O)NC3(CCCCCCC3)C2=O)cc1 | 1 | 10 | -16 | -10 | 0 | 0 | ·
CC(C)CN(C(=O)COC(=O)C(C)N1C(=O)c2ccccc2C1=O)c1c(N)n(Cc2ccccc2)c(=O)[nH]c1=O (stereo not given) | 2 | -27 | -12 | 27 | 0 | 37* | 3
O=c1oc2ccccc2c(Cl)c1CN1CCCCC1 | -19 | 14 | -5 | -14 | -1 | 0 | ·
Cc1ccc(NC(=O)c2c(C(=O)Nc3ccccc3)sc3nc(C)cc(=O)n23)cc1 | 10 | 39 | 5 | -39 | 0 | 32* | -3
O=C1CC(C(=O)Nc2ccc(F)cc2)S/C(=N\N=C\c2ccco2)N1 (stereo not given) | · | 0 | 23 | 0 | 0 | 33* | 3
O=C(COC(=O)c1cc(=O)[nH]c2ccccc12)NCc1ccc(Cl)cc1 | 0 | 15 | -21 | -15 | 0 | 57* | 4
SMILES | Ecoli rRNA inh | SR-BI DiI inh | PvdQ inh | SR-BI DiI-HDL act | Xi reactivation | dFosB act-1 | dFosB act-2
Cc1ccccc1OCC(O)CN1CCN(CCN2C(=O)c3cccc4cccc(c34)C2=O)CC1 (stereo not given) | -15 | 44 | -7 | -44 | 0 | 50* | 0
O=C(Cn1c2ccccc2c(=O)c2ccccc21)Nc1ccccc1F | · | 1 | -11 | -1 | 0 | 37* | -2
CCOc1ccc(-c2cc(NC(=O)Cn3ncc4c3-c3ccccc3OC4)on2)cc1OCC | 3 | 64 | -4 | -64 | 0 | 39* | 3
CC(C)OCC(O)CN1CCN(CCN2C(=O)c3cccc4cccc(c34)C2=O)CC1 (stereo not given) | -2 | -14 | -15 | 14 | 0 | ? | ·
CCOc1ccc(Cl)cc1/C=N/NC(=O)c1ccccc1 | 10 | 57 | 6 | -57 | 0 | -6 | ·
Cc1ccc(C(=O)OCC(=O)Nc2ccc3c(c2)OCCO3)cc1C | 13 | -30 | 4 | 30 | 0 | 22* | -14
Cc1ccc2[nH]c3c(=O)n(CC(=O)NCc4ccco4)ncc3c2c1 | 4 | 0 | -11 | 0 | 0 | 26* | 2
O=C(Nc1ccc(N2CCN(C(=O)c3ccccc3)CC2)c(Cl)c1)c1ccco1 | · | 44 | -6 | -44 | · | -4 | ·
O=C(Cn1nnc(-c2ccccc2F)n1)OCC(=O)c1ccccc1 | 15 | -15 | -5 | 15 | 0 | 1 | ·
CCOc1ccc(NC(=S)N2CCc3cc(OC)c(OC)cc3C2COc2ccc3c(C)cc(=O)oc3c2)cc1 (stereo not given) | · | 19 | 7 | -19 | 0 | 50* | 3
C#CCn1c(=NC(=O)c2ccc(S(=O)(=O)N3CCc4ccccc4C3)cc2)sc2cc(S(N)(=O)=O)ccc21 | · | -7 | -17 | 7 | · | 51* | 3
CCOc1ccc(NC(=O)Cn2nnc(-c3ccccc3NC(=O)c3cccs3)n2)cc1 | · | 38 | -14 | -38 | · | 52* | 5
CCOc1ccccc1N(CC(=O)Nc1ccc(S(=O)(=O)N2CCOCC2)cc1)S(=O)(=O)c1ccccc1 | · | -4 | -7 | 4 | · | 53* | 0
COc1ccccc1CNC(=O)C1CCC(CNS(=O)(=O)c2ccc(NC(C)=O)cc2)CC1 (stereo not given) | 3 | 18 | -11 | -18 | 0 | 14 | ·
Cc1cc(C(=O)NCCCn2ccnc2)cs1 | · | 6 | -5 | -6 | · | 0 | ·
